Consider four compounds from ChEMBL document CHEMBL1133127, “Activation of antibacterial prodrugs by peptide deformylase” (Bioorg Med Chem Lett, 2000).

The structures appear in SMILES notation.

Data set [1] can be described thus: Half-life was determined. Format: ADME. The settings on record: human. The essentials: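 Deformylated intermediate cyclizes to diketopiperazine, releasing FdU. Followed by C18 HPLC at 214 nm after PDF treatment in 20 mM sodium phosphate pH 7.4. First-order fit of ln(A0/A) versus time; half-life taken from the fit.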
The test system of data set [2] is Escherichia coli. Briefly: The compound was tested for its antibacterial activity against Escherichia coli BL21(DE3) cells in luria broth. Format: functional, organism-based.
The subject of data set [3] is Escherichia coli. Briefly: The compound was tested for activation by purified Escherichia coli PDF in vitro by measuring deformylation at pH 7.4. Format: functional. The essentials: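 Purified E. coli PDF added to prodrug (~1 mM) in 20 mM sodium phosphate pH 7.4. Aliquots taken over time and quenched with equal volume 100 mM TFA. Analysed by C18 HPLC at 214 nm; kcat/KM derived from deformylation to intermediate.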

For data set [4], the system named is Escherichia coli. Briefly: Compound was tested for its antibacterial activity against Escherichia coli BL21(DE3) cells in luria broth. The class given is functional, organism-based.
Data set [5] concerns Staphylococcus epidermidis. The data set is described as follows: Compound was tested for its antibacterial activity against Staphylococcus epidermidis. The class given is functional, organism-based.
Data set [6] deals with Staphylococcus epidermidis. The data set is described as follows: The compound was tested for its antibacterial activity against Staphylococcus epidermidis. The class given is functional, organism-based.

As to `CSCC[C@H](NC=O)C(=O)N(C)[C@@H](CC(C)C)C(=O)OCC1OC(n2cc(F)c(=O)[nH]c2=O)CC1O` (some centres not stated), in data set [1], the half-life (as a rule, how long it takes for the measured level to halve) was 2.07 min. In the data set with Escherichia coli [2], the IC50 – broadly, the midpoint of a concentration-inhibition curve – is greater than 100 µM. For the same compound, in the data set with Escherichia coli [3], the k cat/Km stood at 1650 M⁻¹ s⁻¹.
As to `CSCC[C@H](NC=O)C(=O)NC(C)(C)C(=O)OCC1OC(n2cc(F)c(=O)[nH]c2=O)CC1O` (some centres not stated), the half-life in data set [1] turned out to be 51.1 min. Also, the figures for the half-maximal inhibitory concentration (IC50) (in the data set on Escherichia coli [4]; in data set [5]; in data set [6]) were greater than 100 µM, roughly 50 µM and 50 µM, respectively. In the data set on Escherichia coli [3], this compound gave a k cat/Km of 28900 M⁻¹ s⁻¹.
In data set [1], `CSCC[C@H](NC=O)C(=O)N1CCC[C@H]1C(=O)OCC1OC(n2cc(F)c(=O)[nH]c2=O)CC1O` (some centres not stated) returned a half-life of 4.68 min. The IC50 in the data set on Escherichia coli [2] is greater than 100 µM.
`CSCC[C@H](NC=O)C(=O)N1CCC[C@@H]1C(=O)OCC1OC(n2cc(F)c(=O)[nH]c2=O)CC1O` (some centres not stated) had a half-life in data set [1] of 15.2 min. The same compound registered an IC50 in the data set with Escherichia coli [2] greater than 100 µM.
